From ChEMBL document CHEMBL1944618, “Synthesis and antifungal activity of a new series of 2-(1H-imidazol-1-yl)-1-phenylethanol derivatives” (Eur J Med Chem, 2012)
Values after ≈ are worked out from the molar mass of the structure shown.

What was measured:
Format in all cases: functional
Candida parapsilosis [1] = test: Antifungal activity against Candida parapsilosis ATCC 22019 after 48 hrs by M27-A3 CLSI method; settings: Lodderomyces parapsilosis, ATCC 22019, 48 h
How it was run: (§1)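 Broth microdilution in RPMI 1640, two-fold serial dilutions, final test range 0.125–64 µg mL-1 (fluconazole reference 0.0078–128 µg mL-1). Inoculum 1.0×10^3–1.5×10^3 cells mL-1 from yeasts grown 24 h at 35 °C on Sabouraud dextrose agar. Incubation 35 °C, read at 48 h. MIC = lowest concentration giving >50% turbidity decrease versus growth control. Run three times in triplicate. C. parapsilosis ATCC22019 served as QC.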

Candida tropicalis [2] = test: Antifungal activity against Candida tropicalis DSM 11953 after 48 hrs by M27-A3 CLSI method; settings: DSM 11953, 48 h; how it was run: as §1
Candida albicans [3] = test: Antifungal activity against Candida albicans ATCC 76615 after 48 hrs by M27-A3 CLSI method; settings: ATCC 76615, 48 h; how it was run: as §1
Nakaseomyces glabratus = test: Antifungal activity against Candida glabrata PMC 0805 after 48 hrs by M27-A3 CLSI method; settings: PMC 0805, 48 h; how it was run: as §1
Candida albicans [4] = test: Antifungal activity against Candida albicans ATCC 24433 after 48 hrs by M27-A3 CLSI method; settings: Candida albicans, ATCC 24433, 48 h; read-out: MIC; how it was run: as §1
Candida = test: Antifungal activity against Candida sp. after 48 hrs by M27-A3 CLSI method; how it was run: as §1
Candida albicans [5] = test: Antifungal activity against Candida albicans ATCC 3153 after 48 hrs by M27-A3 CLSI method; settings: ATCC 3153, 48 h; how it was run: as §1
Candida albicans [6] = test: Antifungal activity against Candida albicans ATCC 10231 after 48 hrs by M27-A3 CLSI method; settings: ATCC 10231, 48 h; how it was run: as §1
Pichia kudriavzevii [7] = test: Antifungal activity against Candida krusei DSM 6128 after 48 hrs by M27-A3 CLSI method; settings: DSM 6128, 48 h; how it was run: as §1
Candida tropicalis [8] = test: Antifungal activity against Candida tropicalis PMC 0910 after 48 hrs by M27-A3 CLSI method; settings: PMC 0910, 48 h; how it was run: as §1
Pichia kudriavzevii [9] = test: Antifungal activity against Candida krusei PMC 0613 after 48 hrs by M27-A3 CLSI method; settings: Pichia kudriavzevii, PMC 0613, 48 h; read-out: MIC; how it was run: as §1
Candida albicans [10] = test: Antifungal activity against Candida albicans after 48 hrs by M27-A3 CLSI method; how it was run: as §1
Candida parapsilosis [11] = test: Antifungal activity against Candida parapsilosis DSM 11224 after 48 hrs by M27-A3 CLSI method; settings: Lodderomyces parapsilosis, DSM 11224, 48 h; read-out: MIC; how it was run: as §1

SMILES | MIC (Candida parapsilosis [1]) [µg/mL] | MIC (Candida tropicalis [2]) [µg/mL] | MIC (Candida albicans [3]) [µg/mL] | MIC (Nakaseomyces glabratus) [µg/mL] | MIC (Candida albicans [4]) [µg/mL] | MIC (Candida) [µg/mL] | MIC50 (Candida) [µg/mL] | MIC90 (Candida) [µg/mL] | MIC (Candida albicans [5]) [µg/mL] | MIC (Candida albicans [6]) [µg/mL] | MIC (Pichia kudriavzevii [7]) [µg/mL] | MIC (Candida tropicalis [8]) [µg/mL] | MIC (Pichia kudriavzevii [9]) [µg/mL] | MIC (Candida albicans [10]) [µg/mL] | MIC50 (Candida albicans [10]) [µg/mL] | MIC90 (Candida albicans [10]) [µg/mL] | MIC (Candida parapsilosis [11]) [µg/mL]
OC(Cn1ccnc1)c1ccc(Cl)cc1 (racemic) | > 64 | > 64 | > 64 | > 64 | > 64 | 108 (≈ 485 µM) | 128 (≈ 575 µM) | 128 (≈ 575 µM) | > 32 | > 64 | > 64 | > 64 | 16 (≈ 71.9 µM) | 112 (≈ 503 µM) | 128 (≈ 575 µM) | 128 (≈ 575 µM) | 64 (≈ 287 µM)
O=C(OC(Cn1ccnc1)c1ccccc1)c1cccc(C(F)(F)F)c1 (racemic) | 64 (≈ 178 µM) | > 64 | ≥ 64 | > 64 | ≥ 64 | 85 (≈ 236 µM) | 64 (≈ 178 µM) | 128 (≈ 355 µM) | ≥ 64 | 32 (≈ 88.8 µM) | > 64 | 32 (≈ 88.8 µM) | 64 (≈ 178 µM) | 91.4 (≈ 254 µM) | 64 (≈ 178 µM) | 128 (≈ 355 µM) | 8 (≈ 22.2 µM)
Cl.O=C(OC(Cn1ccnc1)c1ccc(Cl)cc1)c1cccc(C(F)(F)F)c1 (racemic) | > 64 | 32 | > 64 | 32 | 8 | 43.8 | 32 | 128 | 8 | 4 | 32 | 0.5 | 32 | 46.3 | 8 | 16 | 8
O=C(COc1ccccc1)OC(Cn1ccnc1)c1ccc(Cl)cc1 (racemic) | 32 (≈ 89.7 µM) | > 64 | > 64 | 16 (≈ 44.8 µM) | 2 (≈ 5.61 µM) | 51.3 (≈ 144 µM) | 16 (≈ 44.8 µM) | 128 (≈ 359 µM) | 16 (≈ 44.8 µM) | 4 (≈ 11.2 µM) | > 64 | 4 (≈ 11.2 µM) | 16 (≈ 44.8 µM) | 67.7 (≈ 190 µM) | 64 (≈ 179 µM) | 128 (≈ 359 µM) | 8 (≈ 22.4 µM)
CC(C)c1ccc(NC(=O)OC(Cn2ccnc2)c2ccc(Cl)cc2)cc1 (racemic) | > 64 | > 64 | > 64 | > 64 | 16 (≈ 41.7 µM) | 115 (≈ 299 µM) | 128 (≈ 333 µM) | 128 (≈ 333 µM) | 16 (≈ 41.7 µM) | 4 (≈ 10.4 µM) | > 64 | > 64 | > 64 | 60 (≈ 156 µM) | 64 (≈ 167 µM) | 128 (≈ 333 µM) | > 64
O=C(Nc1cc(Cl)nc(Cl)c1)OC(Cn1ccnc1)c1ccc(Cl)cc1 (racemic) | > 64 | > 64 | > 64 | > 64 | > 64 | 121 (≈ 294 µM) | 128 (≈ 311 µM) | 128 (≈ 311 µM) | > 64 | > 64 | > 64 | > 64 | > 64 | 119 (≈ 289 µM) | 128 (≈ 311 µM) | 128 (≈ 311 µM) | > 64
Cl.O=C(OC(Cn1ccnc1)c1ccc(F)cc1)c1cccc(C(F)(F)F)c1 (racemic; 4b) | 32 | 32 | ≥ 64 | 32 | 8 | 22.6 | 16 | 32 | 8 | 8 | 64 | 1 | 16 | 34.3 | 8 | 64 | 8

Second part, the compound after the results:

MIC (Candida parapsilosis [1]) [µg/mL] | MIC (Candida tropicalis [2]) [µg/mL] | MIC (Candida albicans [3]) [µg/mL] | MIC (Nakaseomyces glabratus) [µg/mL] | MIC (Candida albicans [4]) [µg/mL] | MIC (Candida) [µg/mL] | MIC50 (Candida) [µg/mL] | MIC90 (Candida) [µg/mL] | MIC (Candida albicans [5]) [µg/mL] | MIC (Candida albicans [6]) [µg/mL] | MIC (Pichia kudriavzevii [7]) [µg/mL] | MIC (Candida tropicalis [8]) [µg/mL] | MIC (Pichia kudriavzevii [9]) [µg/mL] | MIC (Candida albicans [10]) [µg/mL] | MIC50 (Candida albicans [10]) [µg/mL] | MIC90 (Candida albicans [10]) [µg/mL] | MIC (Candida parapsilosis [11]) [µg/mL] | SMILES
≥ 64 | 64 (≈ 340 µM) | > 64 | > 64 | 64 (≈ 340 µM) | 98.5 (≈ 523 µM) | 64 (≈ 340 µM) | 128 (≈ 680 µM) | ≥ 64 | > 64 | > 64 | > 64 | > 64 | 107 (≈ 567 µM) | 128 (≈ 680 µM) | 128 (≈ 680 µM) | ≥ 64 | OC(Cn1ccnc1)c1ccccc1 (racemic)
> 64 | > 64 | > 64 | 16 (≈ 77.6 µM) | > 64 | 104 (≈ 504 µM) | 128 (≈ 621 µM) | 128 (≈ 621 µM) | 32 (≈ 155 µM) | > 64 | > 64 | 16 (≈ 77.6 µM) | 64 (≈ 310 µM) | 101 (≈ 491 µM) | 128 (≈ 621 µM) | 128 (≈ 621 µM) | > 64 | OC(Cn1ccnc1)c1ccc(F)cc1 (racemic)
64 (≈ 149 µM) | > 64 | ≥ 64 | > 64 | ≥ 64 | 100 (≈ 233 µM) | 128 (≈ 299 µM) | 128 (≈ 299 µM) | ≥ 64 | 64 (≈ 149 µM) | > 64 | 32 (≈ 74.7 µM) | 64 (≈ 149 µM) | 91.4 (≈ 213 µM) | 64 (≈ 149 µM) | 128 (≈ 299 µM) | > 64 | O=C(OC(Cn1ccnc1)c1ccc(C(F)(F)F)cc1)c1cccc(C(F)(F)F)c1 (racemic)
64 (≈ 178 µM) | 16 (≈ 44.4 µM) | ≥ 64 | 8 (≈ 22.2 µM) | 8 (≈ 22.2 µM) | 55.5 (≈ 154 µM) | 32 (≈ 88.8 µM) | 128 (≈ 355 µM) | 8 (≈ 22.2 µM) | 8 (≈ 22.2 µM) | > 64 | 4 (≈ 11.1 µM) | 64 (≈ 178 µM) | 33.1 (≈ 91.9 µM) | 8 (≈ 22.2 µM) | 64 (≈ 178 µM) | 32 (≈ 88.8 µM) | O=C(OC(Cn1ccnc1)c1ccccc1)c1ccc(C(F)(F)F)cc1 (racemic)
> 64 | > 64 | > 64 | 16 (≈ 47 µM) | 16 (≈ 47 µM) | 61.1 (≈ 180 µM) | 4 (≈ 11.8 µM) | 128 (≈ 376 µM) | ≥ 64 | 8 (≈ 23.5 µM) | > 64 | 1 (≈ 2.94 µM) | 16 (≈ 47 µM) | 76.6 (≈ 225 µM) | 64 (≈ 188 µM) | 128 (≈ 376 µM) | 4 (≈ 11.8 µM) | O=C(COc1ccccc1)OC(Cn1ccnc1)c1ccc(F)cc1 (racemic)
64 (≈ 183 µM) | > 64 | ≥ 64 | > 64 | 32 (≈ 91.6 µM) | 107 (≈ 305 µM) | 128 (≈ 366 µM) | 128 (≈ 366 µM) | ≥ 64 | 64 (≈ 183 µM) | > 64 | 64 (≈ 183 µM) | 64 (≈ 183 µM) | 77.7 (≈ 222 µM) | 64 (≈ 183 µM) | 128 (≈ 366 µM) | > 64 | CC(C)c1ccc(NC(=O)OC(Cn2ccnc2)c2ccccc2)cc1 (racemic)
> 64 | > 64 | ≥ 64 | > 64 | 1 (≈ 2.72 µM) | 68.4 (≈ 186 µM) | 4 (≈ 10.9 µM) | 128 (≈ 348 µM) | 16 (≈ 43.5 µM) | 2 (≈ 5.44 µM) | 16 (≈ 43.5 µM) | 4 (≈ 10.9 µM) | 64 (≈ 174 µM) | 39.6 (≈ 108 µM) | 16 (≈ 43.5 µM) | 64 (≈ 174 µM) | 16 (≈ 43.5 µM) | CC(C)c1ccc(NC(=O)OC(Cn2ccnc2)c2ccc(F)cc2)cc1 (racemic)
> 8 | 4 (≈ 10.6 µM) | > 64 | > 64 | 16 (≈ 42.3 µM) | 52.9 (≈ 140 µM) | 8 (≈ 21.1 µM) | 128 (≈ 338 µM) | 2 (≈ 5.29 µM) | 8 (≈ 21.1 µM) | > 64 | > 64 | 8 (≈ 21.1 µM) | 27.7 (≈ 73.2 µM) | 8 (≈ 21.1 µM) | 16 (≈ 42.3 µM) | 4 (≈ 10.6 µM) | O=C(OC(Cn1ccnc1)c1ccc(F)cc1)c1cccc(C(F)(F)F)c1 (racemic; 3b)
